# Publication PMC6467790 (Journal of medicinal chemistry, 2018)
# “Also recorded” adds a separate entry of the source.
# Key:
# K562 cells = conditions: 10 nM; cited from earlier work
# PAMPA permeability assay = format: in vitro ADME; conditions: pH 7.4
# BT474 cells [1] = assay: IncuCyte live cell proliferation, BT474; format: cell-based, human
# Summary of the method: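 BT474 cells were treated with test compound. Growth was followed by live-cell imaging every 4 h over 300 h, with percent confluence as the read-out.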
# KDM5A catalytic domain = assay: Isothermal titration calorimetry, binding to KDM5A catalytic domain; parameters: species or system human; conditions: ITC
# Summary of the method: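 Binding was measured by isothermal titration calorimetry with the KDM5A(1−588)ΔAP catalytic-domain construct (internal ARID and PHD1 deleted). KD was the read-out.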
# KDM5B [2] = assay: AlphaLISA demethylase assay, KDM5B; format: biochemical, human; conditions: AlphaLISA IC50 values; recombinant catalytic domains, same enzyme concentration
# MCF7 cells [3] = assay: Western blot of histone methylation levels in MCF7 cells; format: cell-based, human
# Summary of the method: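 MCF7 cells were treated with test compound at the indicated concentrations, or 0.1% DMSO, for 30 or 48 h. Total cell lysates were analysed by Western blot with histone methylation antibodies.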
# KDM4A = molecular target: T1, KDM4A (Homo sapiens, UniProt O75164); assay: AlphaLISA demethylase assay, KDM4A; format: biochemical
# T1 sequence (O75164 1-359 limits assumed): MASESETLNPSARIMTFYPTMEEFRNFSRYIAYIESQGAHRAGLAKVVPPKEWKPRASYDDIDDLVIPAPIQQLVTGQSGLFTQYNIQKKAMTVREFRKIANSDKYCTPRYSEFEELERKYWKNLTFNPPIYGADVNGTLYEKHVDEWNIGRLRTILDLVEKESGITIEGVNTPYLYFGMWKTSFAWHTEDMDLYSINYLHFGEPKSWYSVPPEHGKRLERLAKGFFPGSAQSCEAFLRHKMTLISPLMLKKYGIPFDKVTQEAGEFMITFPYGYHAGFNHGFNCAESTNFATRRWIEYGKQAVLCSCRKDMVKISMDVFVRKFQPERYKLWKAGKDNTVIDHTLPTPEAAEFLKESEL
# KDM5A(1−739)ΔAP = molecular target: T2, KDM5A(1−739)ΔAP (Homo sapiens, UniProt P29375, DEL88-347); assay: Promega Succinate-Glo demethylase assay; format: biochemical; conditions: for reversibility of inhibition after buffer exchange / dialysis: [E] = 5 μM, initial [I] = 100 μM, four times of buffer exchange; for dependence of inhibition of KDM5A on αKG concentration: three αKG concentrations (10, 100, 1000 μM), 20 min preincubation; for effect of preincubation with KDM5A on inhibition potency: with or without incubation for 20 min
# T2 sequence (P29375 with tags, fused parts or gaps DEL88-347 limits assumed): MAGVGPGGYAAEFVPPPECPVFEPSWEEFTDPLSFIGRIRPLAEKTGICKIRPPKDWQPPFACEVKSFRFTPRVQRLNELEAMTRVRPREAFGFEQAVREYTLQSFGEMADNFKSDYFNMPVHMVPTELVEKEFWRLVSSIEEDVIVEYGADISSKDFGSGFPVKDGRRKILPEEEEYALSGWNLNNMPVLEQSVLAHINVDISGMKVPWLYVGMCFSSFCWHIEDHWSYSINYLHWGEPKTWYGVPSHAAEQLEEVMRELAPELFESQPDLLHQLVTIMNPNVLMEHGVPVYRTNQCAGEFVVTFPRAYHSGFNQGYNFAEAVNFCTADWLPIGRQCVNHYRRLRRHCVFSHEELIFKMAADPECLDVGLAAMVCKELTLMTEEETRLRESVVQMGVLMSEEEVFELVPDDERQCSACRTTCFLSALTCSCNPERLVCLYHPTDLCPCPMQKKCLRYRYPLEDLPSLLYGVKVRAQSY
# Summary of the method: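 Succinate-Glo assay: KDM5A(1−739)ΔAP (0.8 μM) was preincubated 20 min with 2-fold serial dilutions of test compound. Reactions were started with αKG (10, 100 or 1000 μM) plus H3(1−24)K4me3 peptide (60 μM), in 10 μM (NH4)2Fe(SO4)2, 100 μM ascorbate, 50 mM HEPES pH 8.0 and 5% DMSO. They ran 10 min at ambient temperature (n = 3), then succinate detection reagents were added. IC50 came from a four-parameter fit.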
# KDM5A = assay: ESI mass spectrometry of KDM5A with inhibitors; format: binding, human; conditions: KDM5A 50 μM, inhibitor 0.5 mM, 30 min, ambient temperature
# MCF7 = assay: Bright-field microscopy of live cells, MCF7; format: cell-based, human; conditions: MCF7, 24 h; N73: between 5 and 10 μM
# MDA-MB-231 = assay: Bright-field microscopy of live cells, MDA-MB-231; format: cell-based, human; conditions: MDA-MB-231, 24 h; N73: between 5 and 10 μM
# HEK293T = assay: Bright-field microscopy of live cells, HEK293T; format: cell-based, human; conditions: 24 h, N73: between 5 and 10 μM
# BT474 cells [4] = assay: Cellular H3K4me3 level in BT474 cells; format: cell-based, human
# MCF7 cells [5] = assay: Real-time RT-PCR of KDM5 target genes in MCF7 cells; format: cell-based, human; conditions: MCF7, 1 μM for 2 days
# KDM5B [6] = conditions: cited from earlier work
# [7] = Stability in culture media; format: in vitro ADME; conditions: after 24 h
# BT474 cells [8] = assay: Cellular extract experiment, BT474 cells; format: in vitro ADME, human
compound,measurement,setting,value
CN(C)C/C=C/C(=O)Nc1cc2c(Nc3ccc(F)c(Cl)c3)ncnc2cc1O[C@H]1CCOC1 [Afatinib],cytotoxicity for EGFR expressing K562 cells,K562 cells,complete cytotoxicity
"CC(C)OC(=O)c1ccnc2cc(C(OCCN3CCCCC3)c3cccc(N)c3)sc12 (stereo not drawn) [SI-5, Isopropyl 2-((3-Aminophenyl)(2-(piperidin-1-yl)-ethoxy)methyl)thieno[3,2-b]pyridine-7-carboxylate]","Papp at 30 min, 0.05 mM",PAMPA permeability assay,> 100 ×10⁻⁶ cm/s
same,growth inhibition (percent confluence),"BT474 cells [1]; BT474, highest concentration tested 28 μM",some growth inhibition at the highest concentration tested
"CN1CCCC1CCOC(c1cc2nccc(C(=O)O)c2s1)c1ccccc1Cl (stereo not drawn) [N49, 2-((2-Chlorophenyl)(2-(1-methylpyrrolidin-2-yl)-ethoxy)methyl)thieno[3,2-b]pyridine-7-carboxylic Acid]",difference in binding affinity (KD) to KDM5A between N46 and N49,KDM5A catalytic domain,approximately 2 fold
same,selectivity for KDM5B over KDM4A,KDM5B [2],7−8 fold
CCOC(=O)CCNc1cc(N2CCc3ccccc3CC2)nc(-c2ccccn2)n1 [GSK-J4],overall levels of H3K4me3 or H3K27me3,"MCF7 cells [3]; MCF7, same conditions tested",influences little of the overall levels of H3K4me3 or H3K27me3
"Nc1cccc(C(OCCN2CCCCC2)c2cc3nccc(C(=O)O)c3s2)c1 (stereo not drawn) [N70, 2-((3-aminophenyl)(2-(piperidin-1-yl)ethoxy)-methyl)thieno[3,2-b]pyridine-7-carboxylic acid]",selectivity for KDM5B over KDM4A,KDM5B [2],7−8 fold
same,"inhibition constants against KDM4A, N70 compared with N71",KDM4A,about the same
same,reversibility of inhibition after buffer exchange / dialysis,KDM5A(1−739)ΔAP,could be reversed after dialysis; also recorded: removes the noncovalent modifying N70 from solution; also recorded: enzyme activity could be restored after buffer exchange
same,dependence of inhibition of KDM5A on αKG concentration,KDM5A(1−739)ΔAP,αKG-competitive inhibition; also recorded: dependent on αKG concentration
same,effect of preincubation with KDM5A on inhibition potency,KDM5A(1−739)ΔAP,insensitive
same,"Papp at 30 min, 0.05 mM",PAMPA permeability assay,10 to 100 ×10⁻⁶ cm/s
"CN(C)C/C=C/C(=O)Nc1cccc(C(OCCN2CCCCC2)c2cc3nccc(C(=O)O)c3s2)c1 (stereo not drawn) [N71, (E)-2-((3-(4-(Dimethylamino)but-2-enamido)-phenyl)(2-(piperidin-1-yl)ethoxy)methyl)thieno[3,2-b]pyridine-7-carboxylic Acid]","inhibition constants against KDM4A, N70 compared with N71",KDM4A,about the same
same,dependence of inhibition of KDM5A on enzyme concentration,KDM5A(1−739)ΔAP,dependent on enzyme concentration
same,kinact/KI,KDM5A(1−739)ΔAP,~8000 M⁻¹ s⁻¹
same,IC50 value lower than that of N70,KDM5A(1−739)ΔAP; 100 μM αKG concentration,~ 50 fold
same,reversibility of inhibition after buffer exchange / dialysis,KDM5A(1−739)ΔAP,persisted even after dialysis; also recorded: does not perturb N71 complex with KDM5A; also recorded: no effect on the inhibition
same,dependence of inhibition of KDM5A on αKG concentration,KDM5A(1−739)ΔAP,no significant change to IC50 values with variation in αKG concentration; also recorded: did not appear to be sensitive to the αKG concentration
same,effect of preincubation with KDM5A on inhibition potency,KDM5A(1−739)ΔAP,increased inhibition potency
same,covalent modification of KDM5A enzyme by mass spectrometry,KDM5A,covalently modified KDM5A enzyme completely
same,cell killing / effect on cell growth,MCF7,no effect on cell growth
same,cell killing / effect on cell growth,MDA-MB-231,no effect on cell growth
same,cell killing / effect on cell growth,HEK293T,no effect on cell growth
CCOC(=O)c1ccnc(CNCC(=O)N(CC)CCN(C)C)c1 [KDM5-C70],cellular H3K4me3 levels,"MCF7 cells [3]; MCF7, 1 μM",increase in cellular H3K4me3 levels
same,cellular H3K4me3 levels,"BT474 cells [4]; BT474, 1 μM",increase in cellular H3K4me3 levels
same,"increase of expression of STING, MT1F, and MT1H",MCF7 cells [5],up to 6 fold
same,selectivity for the KDM5 family over KDM4A,KDM5B [6],10 ×
"CC(C)OC(=O)c1ccnc2cc(C(OCCN3CCCCC3)c3cccc(NC(=O)/C=C/CN(C)C)c3)sc12 (stereo not drawn) [N73, Isopropyl (E)-2-((3-(4-(Dimethylamino)but-2-enamido)phenyl)(2-(piperidin-1-yl)ethoxy)methyl)thieno[3,2-b]-pyridine-7-carboxylate]","Papp at 30 min, 0.05 mM",PAMPA permeability assay,10 to 100 ×10⁻⁶ cm/s
same,cellular H3K4me3 methylation levels,"BT474 cells [4]; BT474, doses up to 5 μM, 48 h, immunocytochemistry",does not increase H3K4me3 level; also recorded: no impact on cellular H3K4me3 methylation levels
same,cell growth (percent confluence),"BT474 cells [1]; BT474, low doses, period of >12 days",do not affect cell growth
same,cell killing / effect on cell growth,MCF7,noteworthy difference in cell killing
same,cell killing / effect on cell growth,MDA-MB-231,noteworthy difference in cell killing
same,cell killing / effect on cell growth,HEK293T,noteworthy difference in cell killing
same,remained unchanged in culture media,[7],Approximately 80%
same,intracellular esterase-mediated conversion of ester N73 to acid N71,BT474 cells [8]; 24 h,appeared to be inefficient
same,cell extract level of ester N73 relative to acid N71,"BT474 cells [8]; incubated 24 h, lysed",100 fold
